ChEMBL document CHEMBL1811752, “Synthesis and pharmacological characterization of bicyclic triple reuptake inhibitor 3-aryl octahydrocyclopenta[c]pyrrole analogues” (J Med Chem, 2011)

Legend:
[1] = molecular target: Sodium-dependent serotonin transporter (Homo sapiens, UniProt P31645); experiment: Inhibition of serotonin reuptake at SERT expressed in HEK293 cells; format: cell-based
[2] = molecular target: Sodium-dependent noradrenaline transporter (Homo sapiens, UniProt P23975); experiment: Inhibition of norepinephrine reuptake at NET expressed in MDCK cells; format: cell-based
[3] = molecular target: Sodium-dependent dopamine transporter (Homo sapiens, UniProt Q01959); experiment: Inhibition of dopamine reuptake at DAT expressed in CHO-K1 cells; format: cell-based
[4] = Half life in human liver microsomes at 3 uM by LC-MS/MS analysis; format: ADME, Microsome
Procedure, shortened: (§1)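 Human or mouse liver microsomes (0.5 mg/mL) incubated with 3 μM compound at 37 °C. Reaction started with NADPH and stopped with methanol containing internal standard. Loss of compound followed over 45 min by LC-MS/MS. Peak area ratio to internal standard plotted against time and the slope of the line taken.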

[5] = Half life in mouse liver microsomes at 3 uM by LC-MS/MS analysis; format: ADME, Microsome; procedure, shortened: as §1
CYP1A = molecular target: T1, CYP1A (Homo sapiens, UniProt P04798+P05177); experiment: Inhibition of CYP1A in human liver microsomes by LC-MS/MS analysis; format: ADME, Microsome
T1 sequence (P04798 whole entry): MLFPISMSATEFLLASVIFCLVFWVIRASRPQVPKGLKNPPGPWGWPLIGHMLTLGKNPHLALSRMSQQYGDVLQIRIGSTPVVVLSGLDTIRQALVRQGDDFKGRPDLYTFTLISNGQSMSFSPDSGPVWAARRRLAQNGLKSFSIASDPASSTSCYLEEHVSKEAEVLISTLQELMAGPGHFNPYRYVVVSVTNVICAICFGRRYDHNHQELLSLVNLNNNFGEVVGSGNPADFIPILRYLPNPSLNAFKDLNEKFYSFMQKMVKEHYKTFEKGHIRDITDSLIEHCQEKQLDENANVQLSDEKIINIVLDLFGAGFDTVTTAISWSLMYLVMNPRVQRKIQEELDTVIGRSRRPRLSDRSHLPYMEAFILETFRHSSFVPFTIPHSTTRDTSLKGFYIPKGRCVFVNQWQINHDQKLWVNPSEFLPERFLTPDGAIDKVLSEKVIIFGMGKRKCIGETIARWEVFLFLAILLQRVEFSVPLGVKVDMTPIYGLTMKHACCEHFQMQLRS
T1 sequence (P05177 whole entry): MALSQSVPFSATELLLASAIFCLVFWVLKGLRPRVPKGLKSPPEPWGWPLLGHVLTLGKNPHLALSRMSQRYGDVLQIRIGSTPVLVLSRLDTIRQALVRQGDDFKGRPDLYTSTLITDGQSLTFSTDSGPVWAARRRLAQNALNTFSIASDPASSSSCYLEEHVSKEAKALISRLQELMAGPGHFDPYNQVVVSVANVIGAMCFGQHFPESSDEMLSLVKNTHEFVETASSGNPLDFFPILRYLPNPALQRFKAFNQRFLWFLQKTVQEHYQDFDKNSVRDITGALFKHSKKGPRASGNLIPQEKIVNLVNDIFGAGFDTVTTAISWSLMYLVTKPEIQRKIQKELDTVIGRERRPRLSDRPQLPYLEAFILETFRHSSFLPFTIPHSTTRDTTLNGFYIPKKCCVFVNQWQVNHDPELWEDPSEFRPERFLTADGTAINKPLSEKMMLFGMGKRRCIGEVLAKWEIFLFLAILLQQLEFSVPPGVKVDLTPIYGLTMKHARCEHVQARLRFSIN
Procedure, shortened: (§2)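 Human liver microsomes incubated with isoform-specific substrates and compound, typically 0.1–25 μM. Metabolite formation read by LC-MS/MS, […]. IC50 calculated from the decrease in metabolite formation relative to vehicle control.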

Cytochrome P450 2C9 = Cytochrome P450 2C9 (Homo sapiens, UniProt P11712); experiment: Inhibition of CYP2C9 in human liver microsomes by LC-MS/MS analysis; format: ADME, Microsome; procedure, shortened: as §2
Cytochrome P450 2C19 = Cytochrome P450 2C19 (Homo sapiens, UniProt P33261); experiment: Inhibition of CYP2C19 in human liver microsomes by LC-MS/MS analysis; format: ADME, Microsome; procedure, shortened: as §2
Cytochrome P450 2D6 = Cytochrome P450 2D6 (Homo sapiens, UniProt P10635); experiment: Inhibition of CYP2D6 in human liver microsomes by LC-MS/MS analysis; format: ADME, Microsome; procedure, shortened: as §2
Cytochrome P450 3A4 = Cytochrome P450 3A4 (Homo sapiens, UniProt P08684); experiment: Inhibition of CYP3A4 in human liver microsomes by LC-MS/MS analysis; format: ADME, Microsome; procedure, shortened: as §2
[6] = molecular target: Voltage-gated inwardly rectifying potassium channel KCNH2 (Homo sapiens, UniProt Q12809); experiment: Inhibition of human ERG expressed in CHO cells by high throughput single cell planar patch clamp method; format: cell-based
Mus musculus [7] = experiment: Antidepressant activity in mouse assessed as reduction of immobility time at 10 mg/kg, po after 60 mins by tail suspension test relative to control; format: functional; set-up: scale not given: the % may be the effect or the level left
Procedure, shortened: (§3)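 Mouse tail suspension test, male mice (10–12 per group, blind). Single oral dose in 5% transcutol in saline, 60 min pretreatment. Immobility recorded automatically for 5 min. Compared with vehicle group. Desipramine 100 mg/kg PO used as reference. One-way ANOVA with Dunnett's post test, p < 0.05.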

Mus musculus [8] = experiment: Antidepressant activity in mouse assessed as reduction of immobility time at 30 mg/kg, po after 60 mins by tail suspension test relative to control; format: functional; set-up: scale not given: the % may be the effect or the level left; procedure, shortened: as §3
Mus musculus [9] = experiment: Antidepressant activity in mouse assessed as reduction of immobility time at 100 mg/kg, po after 60 mins by tail suspension test relative to control; format: functional; set-up: scale not given: the % may be the effect or the level left; procedure, shortened: as §3
Mus musculus [10] = experiment: Antidepressant activity in po dosed mouse assessed as reduction of immobility time after 60 mins by tail suspension test; format: functional, organism-based; procedure, shortened: as §3
Plasma [11] = experiment: Plasma concentration in mouse at 3 mg/kg, po; format: ADME, organism-based; set-up: dose 3 mg/kg, route oral; conditions: in vivo
Procedure, shortened: (§4)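 Male mice dosed orally at 3, 10 or 30 mg/kg in 5% transcutol/saline, 60 min before the tail suspension test. Terminal whole brain (ng/g) and plasma (ng/mL) samples taken from the test animals. Brain/plasma ratio derived from these levels.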

Brain [12] = experiment: Drug level in mouse brain at 3 mg/kg, po; format: ADME, organism-based; set-up: dose 3 mg/kg, route oral; conditions: in vivo; procedure, shortened: as §4
Plasma [13] = experiment: Plasma concentration in mouse at 10 mg/kg, po; format: ADME, organism-based; set-up: dose 10 mg/kg, route oral; conditions: in vivo; procedure, shortened: as §4
Brain [14] = experiment: Drug level in mouse brain at 10 mg/kg, po; format: ADME, organism-based; set-up: dose 10 mg/kg, route oral; conditions: in vivo; procedure, shortened: as §4
Plasma [15] = experiment: Plasma concentration in mouse at 30 mg/kg, po; format: ADME, organism-based; set-up: dose 30 mg/kg, route oral; conditions: in vivo; procedure, shortened: as §4
Brain [16] = experiment: Drug level in mouse brain at 30 mg/kg, po; format: ADME, organism-based; set-up: dose 30 mg/kg, route oral; conditions: in vivo; procedure, shortened: as §4
Mus musculus [17] = experiment: Toxicity in mouse assessed as increase of spontaneous locomotor activity at 30 mg/kg, po measured for 5 mins; format: organism-based; set-up: dose 30 mg/kg, route oral; conditions: in vivo
[18] = Ratio of drug level in brain to plasma in po dosed mouse; format: ADME, organism-based; conditions: brain and plasma, read-out: BPR; procedure, shortened: as §4
Plasma [19] = experiment: Plasma concentration in mouse assessed as (3aR,6aS)-3a-(3,4-dichlorophenyl)octahydrocyclopenta[c]pyrrole level at 3 mg/kg, po; format: ADME, organism-based; set-up: dose 3 mg/kg, route oral; conditions: in vivo; procedure, shortened: as §4
Brain [20] = experiment: Drug level in mouse brain assessed as (3aR,6aS)-3a-(3,4-dichlorophenyl)octahydrocyclopenta[c]pyrrole level at 3 mg/kg, po; format: ADME, organism-based; set-up: dose 3 mg/kg, route oral; conditions: in vivo; procedure, shortened: as §4
Plasma [21] = experiment: Plasma concentration in mouse assessed as (3aR,6aS)-3a-(3,4-dichlorophenyl)octahydrocyclopenta[c]pyrrole level at 10 mg/kg, po; format: ADME, organism-based; set-up: dose 10 mg/kg, route oral; conditions: in vivo; procedure, shortened: as §4
Brain [22] = experiment: Drug level in mouse brain assessed as (3aR,6aS)-3a-(3,4-dichlorophenyl)octahydrocyclopenta[c]pyrrole level at 10 mg/kg, po; format: ADME, organism-based; set-up: dose 10 mg/kg, route oral; conditions: in vivo; procedure, shortened: as §4
Plasma [23] = experiment: Plasma concentration in mouse assessed as (3aR,6aS)-3a-(3,4-dichlorophenyl)octahydrocyclopenta[c]pyrrole level at 30 mg/kg, po; format: ADME, organism-based; set-up: dose 30 mg/kg, route oral; conditions: in vivo; procedure, shortened: as §4
Brain [24] = experiment: Drug level in mouse brain assessed as (3aR,6aS)-3a-(3,4-dichlorophenyl)octahydrocyclopenta[c]pyrrole level at 30 mg/kg, po; format: ADME, organism-based; set-up: dose 30 mg/kg, route oral; conditions: in vivo; procedure, shortened: as §4

Sequence of Voltage-gated inwardly rectifying potassium channel KCNH2 (Q12809 whole entry): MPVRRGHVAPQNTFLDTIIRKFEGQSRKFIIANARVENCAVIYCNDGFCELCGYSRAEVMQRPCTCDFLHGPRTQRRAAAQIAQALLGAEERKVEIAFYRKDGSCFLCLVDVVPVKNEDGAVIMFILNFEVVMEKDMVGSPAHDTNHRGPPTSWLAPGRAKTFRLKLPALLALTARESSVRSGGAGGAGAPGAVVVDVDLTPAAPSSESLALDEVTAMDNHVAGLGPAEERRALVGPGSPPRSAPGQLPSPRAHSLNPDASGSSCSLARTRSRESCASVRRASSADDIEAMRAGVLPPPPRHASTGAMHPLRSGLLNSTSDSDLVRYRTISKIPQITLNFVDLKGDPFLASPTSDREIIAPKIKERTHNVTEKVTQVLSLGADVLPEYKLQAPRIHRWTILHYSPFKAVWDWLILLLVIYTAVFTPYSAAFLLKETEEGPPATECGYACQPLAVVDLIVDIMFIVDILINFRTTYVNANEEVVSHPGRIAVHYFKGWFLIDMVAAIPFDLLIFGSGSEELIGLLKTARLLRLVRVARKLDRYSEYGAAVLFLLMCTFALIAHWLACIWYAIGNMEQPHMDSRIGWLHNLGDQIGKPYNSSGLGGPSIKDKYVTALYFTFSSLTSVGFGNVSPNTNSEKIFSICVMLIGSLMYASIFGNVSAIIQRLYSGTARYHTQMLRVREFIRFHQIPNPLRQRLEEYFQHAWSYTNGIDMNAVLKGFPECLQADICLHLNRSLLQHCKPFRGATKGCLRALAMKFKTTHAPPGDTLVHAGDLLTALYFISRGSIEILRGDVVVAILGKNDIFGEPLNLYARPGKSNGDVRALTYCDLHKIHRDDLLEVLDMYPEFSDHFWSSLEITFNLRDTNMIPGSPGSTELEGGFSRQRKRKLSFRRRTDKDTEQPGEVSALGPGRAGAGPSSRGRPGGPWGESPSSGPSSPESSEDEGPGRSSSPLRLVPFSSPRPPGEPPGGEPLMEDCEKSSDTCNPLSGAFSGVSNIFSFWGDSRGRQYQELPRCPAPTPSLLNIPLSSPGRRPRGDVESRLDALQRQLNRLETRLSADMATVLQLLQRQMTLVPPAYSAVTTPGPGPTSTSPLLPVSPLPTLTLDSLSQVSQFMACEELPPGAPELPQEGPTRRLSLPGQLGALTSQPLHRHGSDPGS
Sequence of Sodium-dependent noradrenaline transporter (P23975 whole entry): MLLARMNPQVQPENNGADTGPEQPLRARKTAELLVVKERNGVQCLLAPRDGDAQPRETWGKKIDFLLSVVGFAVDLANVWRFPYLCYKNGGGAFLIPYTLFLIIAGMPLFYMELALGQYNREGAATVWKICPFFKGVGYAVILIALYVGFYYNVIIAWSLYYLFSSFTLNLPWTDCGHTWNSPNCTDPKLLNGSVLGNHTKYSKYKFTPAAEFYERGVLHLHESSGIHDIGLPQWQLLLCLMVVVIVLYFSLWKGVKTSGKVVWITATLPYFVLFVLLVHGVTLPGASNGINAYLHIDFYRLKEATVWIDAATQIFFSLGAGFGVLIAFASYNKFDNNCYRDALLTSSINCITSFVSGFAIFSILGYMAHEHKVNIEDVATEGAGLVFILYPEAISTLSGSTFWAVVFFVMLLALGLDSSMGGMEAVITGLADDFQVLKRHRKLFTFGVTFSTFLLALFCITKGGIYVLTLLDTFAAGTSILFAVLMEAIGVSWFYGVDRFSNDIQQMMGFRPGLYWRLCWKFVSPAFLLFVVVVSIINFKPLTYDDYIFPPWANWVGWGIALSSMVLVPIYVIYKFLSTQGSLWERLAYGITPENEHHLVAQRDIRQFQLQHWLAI
Sequence of Sodium-dependent serotonin transporter (P31645 whole entry): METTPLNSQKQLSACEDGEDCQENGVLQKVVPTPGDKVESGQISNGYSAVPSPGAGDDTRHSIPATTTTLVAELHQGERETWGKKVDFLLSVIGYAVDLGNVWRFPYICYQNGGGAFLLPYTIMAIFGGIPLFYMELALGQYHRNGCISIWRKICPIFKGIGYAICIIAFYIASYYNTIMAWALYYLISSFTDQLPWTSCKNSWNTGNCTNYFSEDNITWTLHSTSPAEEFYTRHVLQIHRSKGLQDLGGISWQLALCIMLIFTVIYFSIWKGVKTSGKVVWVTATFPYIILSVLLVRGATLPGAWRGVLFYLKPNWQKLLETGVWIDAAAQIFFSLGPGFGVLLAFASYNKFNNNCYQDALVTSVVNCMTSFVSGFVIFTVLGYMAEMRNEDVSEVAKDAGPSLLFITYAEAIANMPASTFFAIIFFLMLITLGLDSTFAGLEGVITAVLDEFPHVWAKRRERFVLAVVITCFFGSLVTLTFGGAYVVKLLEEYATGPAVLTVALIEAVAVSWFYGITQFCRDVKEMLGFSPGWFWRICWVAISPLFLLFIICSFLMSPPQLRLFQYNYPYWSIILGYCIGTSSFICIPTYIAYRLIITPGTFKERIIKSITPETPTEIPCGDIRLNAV
Sequence of Cytochrome P450 2D6 (P10635 whole entry): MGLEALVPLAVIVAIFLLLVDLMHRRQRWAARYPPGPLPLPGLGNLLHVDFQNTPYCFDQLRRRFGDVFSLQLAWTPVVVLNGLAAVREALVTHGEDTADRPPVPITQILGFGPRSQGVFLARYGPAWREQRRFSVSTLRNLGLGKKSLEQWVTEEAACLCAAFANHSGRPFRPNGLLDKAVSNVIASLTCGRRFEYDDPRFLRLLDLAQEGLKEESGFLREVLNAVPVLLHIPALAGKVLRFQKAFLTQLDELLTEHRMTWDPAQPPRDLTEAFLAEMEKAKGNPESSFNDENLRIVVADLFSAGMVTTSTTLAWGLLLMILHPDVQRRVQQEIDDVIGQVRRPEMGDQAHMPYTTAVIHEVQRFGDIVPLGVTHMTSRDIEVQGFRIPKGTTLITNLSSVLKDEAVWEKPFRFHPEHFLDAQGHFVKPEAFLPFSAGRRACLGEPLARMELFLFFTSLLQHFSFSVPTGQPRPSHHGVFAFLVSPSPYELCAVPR
Sequence of Cytochrome P450 3A4 (P08684 whole entry): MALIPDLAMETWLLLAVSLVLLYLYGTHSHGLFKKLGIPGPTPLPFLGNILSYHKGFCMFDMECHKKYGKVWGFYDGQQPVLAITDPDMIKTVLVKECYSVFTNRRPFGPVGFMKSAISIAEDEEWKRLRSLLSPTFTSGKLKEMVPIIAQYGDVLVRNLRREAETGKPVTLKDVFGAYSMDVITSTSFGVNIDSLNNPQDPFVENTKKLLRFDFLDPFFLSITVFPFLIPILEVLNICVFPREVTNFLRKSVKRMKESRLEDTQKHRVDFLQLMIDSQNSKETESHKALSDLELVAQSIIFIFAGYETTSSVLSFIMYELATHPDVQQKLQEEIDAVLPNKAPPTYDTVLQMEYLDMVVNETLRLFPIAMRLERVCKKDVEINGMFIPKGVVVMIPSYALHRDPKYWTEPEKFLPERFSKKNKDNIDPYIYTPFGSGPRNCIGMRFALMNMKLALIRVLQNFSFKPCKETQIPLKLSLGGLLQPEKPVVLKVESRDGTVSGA
Sequence of Cytochrome P450 2C9 (P11712 whole entry): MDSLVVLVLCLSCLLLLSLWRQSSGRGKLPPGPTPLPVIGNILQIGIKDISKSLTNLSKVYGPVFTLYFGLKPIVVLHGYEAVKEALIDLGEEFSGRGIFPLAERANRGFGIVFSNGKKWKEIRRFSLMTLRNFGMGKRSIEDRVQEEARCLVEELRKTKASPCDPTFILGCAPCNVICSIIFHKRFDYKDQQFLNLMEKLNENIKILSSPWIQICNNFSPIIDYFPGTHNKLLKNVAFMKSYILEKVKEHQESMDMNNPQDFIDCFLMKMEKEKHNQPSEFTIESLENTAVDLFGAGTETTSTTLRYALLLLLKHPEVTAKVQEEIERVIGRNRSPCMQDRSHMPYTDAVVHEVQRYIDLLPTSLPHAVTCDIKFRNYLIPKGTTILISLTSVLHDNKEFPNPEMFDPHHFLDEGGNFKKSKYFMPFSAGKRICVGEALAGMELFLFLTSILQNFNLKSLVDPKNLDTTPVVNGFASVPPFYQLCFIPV
Sequence of Cytochrome P450 2C19 (P33261 whole entry): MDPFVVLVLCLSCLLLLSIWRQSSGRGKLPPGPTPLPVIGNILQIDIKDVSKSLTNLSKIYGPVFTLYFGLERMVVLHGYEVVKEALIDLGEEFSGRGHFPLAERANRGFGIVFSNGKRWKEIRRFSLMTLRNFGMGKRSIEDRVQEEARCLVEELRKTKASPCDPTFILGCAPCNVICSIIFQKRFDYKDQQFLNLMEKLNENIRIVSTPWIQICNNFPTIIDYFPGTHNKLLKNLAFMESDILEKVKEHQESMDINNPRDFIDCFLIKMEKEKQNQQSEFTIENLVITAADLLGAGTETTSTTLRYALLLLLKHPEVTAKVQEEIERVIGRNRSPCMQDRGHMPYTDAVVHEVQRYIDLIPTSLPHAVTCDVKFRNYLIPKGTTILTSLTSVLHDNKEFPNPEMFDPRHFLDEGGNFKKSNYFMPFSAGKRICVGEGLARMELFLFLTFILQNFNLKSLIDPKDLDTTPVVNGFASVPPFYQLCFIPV
Sequence of Sodium-dependent dopamine transporter (Q01959 whole entry): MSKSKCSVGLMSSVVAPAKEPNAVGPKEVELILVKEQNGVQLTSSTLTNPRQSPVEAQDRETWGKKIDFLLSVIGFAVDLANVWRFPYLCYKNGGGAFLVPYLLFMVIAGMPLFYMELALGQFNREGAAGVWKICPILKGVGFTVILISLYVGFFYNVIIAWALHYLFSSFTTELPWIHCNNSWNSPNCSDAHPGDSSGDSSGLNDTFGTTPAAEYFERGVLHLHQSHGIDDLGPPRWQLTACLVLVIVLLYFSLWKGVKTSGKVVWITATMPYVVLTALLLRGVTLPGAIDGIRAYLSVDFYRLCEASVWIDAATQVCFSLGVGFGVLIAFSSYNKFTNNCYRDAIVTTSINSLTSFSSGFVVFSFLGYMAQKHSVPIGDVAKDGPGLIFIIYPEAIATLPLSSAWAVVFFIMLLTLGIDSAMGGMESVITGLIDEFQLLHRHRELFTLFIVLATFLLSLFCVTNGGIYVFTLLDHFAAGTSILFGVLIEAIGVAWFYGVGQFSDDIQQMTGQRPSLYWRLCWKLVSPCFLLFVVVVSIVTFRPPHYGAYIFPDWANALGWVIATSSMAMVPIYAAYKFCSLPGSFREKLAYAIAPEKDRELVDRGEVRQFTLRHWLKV

| SMILES | IC50 [1] [nM] | IC50 [2] [nM] | IC50 [3] [nM] | half-life at 3 µM [4] [min] | half-life at 3 µM [5] [min] | IC50 (CYP1A) [µM] | IC50 (Cytochrome P450 2C9) [µM] | IC50 (Cytochrome P450 2C19) [µM] | IC50 (Cytochrome P450 2D6) [nM] | IC50 (Cytochrome P450 3A4) [µM] | IC50 [6] [µM] | further results |
| --- | --- | --- | --- | --- | --- | --- | --- | --- | --- | --- | --- | --- |
| Clc1ccc([C@@]23CCCC[C@@H]2CNC3)cc1Cl | 91.2 | 204 | 83.2 | > 300 | > 300 | 6.14 | > 25 | > 25 | 7930 | 12.8 | 3.64 |  |
| CN1C[C@H]2CCCC[C@@]2(c2ccc(Cl)c(Cl)c2)C1 (single isomer, unassigned) | 9.77 | 56.2 | 55 | 125 | 45 | > 25 | > 25 | 11.9 | 1100 | 6.5 | 4.14 | Activity (Mus musculus [7]): 13%; Activity (Mus musculus [8]): 16%; Activity (Mus musculus [9]): 28%; Activity (Mus musculus [10]): Dose-dependent effect; Cp (Plasma [11]): 14 ng/mL; Drug uptake (Brain [12]): 294 ng/g; Cp (Plasma [13]): 50 ng/mL; Drug uptake (Brain [14]): 1054 ng/g; Cp (Plasma [15]): 181 ng/mL; Drug uptake (Brain [16]): 4203 ng/g; Activity (Mus musculus [17]): Non-toxic; Kp [18]: 5; Cp (Plasma [19]): 114 ng/mL; Drug uptake (Brain [20]): 440 ng/g; Cp (Plasma [21]): 417 ng/mL; Drug uptake (Brain [22]): 1878 ng/g; Cp (Plasma [23]): 1228 ng/mL; Drug uptake (Brain [24]): 6193 ng/g |
| Clc1ccc([C@]23CCCC[C@H]2CNC3)cc1Cl | 97.7 | 178 | 457 | > 300 | > 300 | 7.96 | > 25 | > 25 | 2650 | 8.39 | 6.48 |  |
| CCN1C[C@@H]2CCCC[C@]2(c2ccc(Cl)c(Cl)c2)C1 (single isomer, unassigned) | 69.2 | 38 | 10 | 55 | 33 | 4.23 | > 5 | > 25 | 2920 | > 5 | 4.33 |  |
| CN1C[C@@H]2CCCC[C@]2(c2ccc(Cl)c(Cl)c2)C1 | 107 | 141 | 14.1 | 62 | 35 | 3 | > 25 | > 25 | 8000 | 5.28 | 2.32 |  |
| CCN1C[C@H]2CCCC[C@@]2(c2ccc(Cl)c(Cl)c2)C1 | 45.7 | 26.9 | 25.1 | 68 | 52 | > 25 | > 5 | 17.9 | 250 | > 5 | 4.73 |  |
| Clc1ccc([C@]23CCC[C@H]2CNC3)cc1Cl (single isomer, unassigned) | 501 | 209 | 141 | 22 | 56 | 0.53 | 4.01 | 1.9 | 2470 | 9.17 | 6.4 |  |
| Clc1ccc([C@@]23CCC[C@@H]2CNC3)cc1Cl [listing 1 of 2 here] |  |  |  |  |  |  |  |  |  |  |  | Activity (Mus musculus [10]): Dose-dependent effect |
| Clc1ccc([C@@]23CCC[C@@H]2CNC3)cc1Cl [listing 2 of 2 here] | 49 | 107 | 123 | 262 | 91 | 18.7 | > 25 | 11.9 | 6960 | > 5 | 5.28 |  |
